The test system of one assay is MCF-7. Put plainly: antiproliferative assay, MCF-7. In kind it is cell-based. The settings on record: Homo sapiens, MCF7, read-out: IC50 MCF-7. The gist of the method:
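Run as an antiproliferative screen on human cancer lines alongside the normal mammary epithelial line MCF-10, with a positive control included. The highest test concentration was 33.3 μM.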

Another assay deals with MCF-10. Put plainly: antiproliferative assay, normal mammary epithelial cell line MCF-10. It counts as cell-based. The settings on record: Homo sapiens, MCF10, read-out: IC50 MCF-10. A digest of the protocol:
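Human cancer and normal mammary epithelial lines were tested in an antiproliferative assay. Shikonin served as the positive control. The highest test concentration was 33.3 μM.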

Broadly, the IC50 is the concentration at which inhibition is half-maximal. For `COc1cccc2c1C(=O)c1c(O)c3c(c(O)c1C2=O)C[C@@](O)(C(=O)CO)C[C@@H]3O[C@H]1C[C@H](N)[C@H](O)[C@H](C)O1` [Doxorubicin, reference compound], the IC50 with MCF-7 was 1.17 µM.
As for `O=C1C2=C(C(=O)c3ccccc31)C(O)C1=C(O)CC(c3ccccc3)C1=C2O` (stereo not drawn) [Compound 4a], the IC50 with MCF-10 and in the assay on MCF-7 was greater than 33.3 µM throughout.

(Values after article PMC5474392 (Bioorganic & medicinal chemistry letters, 2016).)
